Activity calls are given as the source filed them. The calls are words filed in the database; no cut-off is given here.
Columns and labels:
HL-60(TB) = test: Growth inhibition of human HL-60(TB) cells by NCI standard protocol based method; assay type: functional
In short: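 Tested in the NCI 60-cell-line screen under its standard protocol. A single-dose prescreen was run at 10⁻⁵ M, then a five-dose assay. GI50 is the molar concentration that inhibits net cell growth by 50%.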

NCI-H23 = test: Growth inhibition of human NCI-H23 cells by NCI standard protocol based method; assay type: functional
In short: (§1)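 NCI full 60-cell-line panel, 5-dose assay to the NCI standard protocol. GI₅₀ is the molar concentration inhibiting 50% net cell growth. Mean graph midpoint is averaged over all lines; where the effect is not reached, the highest tested concentration is used.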

SW-620 = test: Growth inhibition of human SW620 cells by NCI standard protocol based method; assay type: functional
In short: (§2)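 NCI 60-cell-line screen, standard NCI protocol. Single high dose of 10⁻⁵ M first, then a 5-dose assay across the full panel. Reported as GI₅₀, TGI and LC₅₀, the molar concentrations giving 50% net growth inhibition, total growth inhibition and 50% net cell death. Where an effect was not reached, the highest tested concentration was used.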

NCI-H322M = test: Growth inhibition of human NCI-H322M cells by NCI standard protocol based method; assay type: functional; in short: as §1
NCI-H522 = test: Growth inhibition of human NCI-H522 cells by NCI standard protocol based method; assay type: functional; in short: as §1
[1] = Growth inhibition of human SF295 cells by NCI standard protocol based method; assay type: functional; details: SF-295; in short: as §1
SK-MEL-2 = test: Growth inhibition of human SK-MEL-2 cells by NCI standard protocol based method; assay type: functional; in short: as §1
TK-10 = test: Growth inhibition of human TK10 cells by NCI standard protocol based method; assay type: functional; in short: as §2
A498 = test: Growth inhibition of human A498 cells by NCI standard protocol based method; assay type: functional; in short: as §1
[2] = Growth inhibition of human HOP92 cells by NCI standard protocol based method; assay type: functional; details: HOP-92; in short: as §1
SK-MEL-5 = test: Growth inhibition of human SK-MEL-5 cells by NCI standard protocol based method; assay type: functional; in short: as §1
OVCAR-3 = test: Growth inhibition of human OVCAR3 cells by NCI standard protocol based method; assay type: functional; in short: as §1
UACC-62 = test: Growth inhibition of human UACC62 cells by NCI standard protocol based method; assay type: functional; in short: as §2
786-0 = test: Growth inhibition of human 786-0 cells by NCI standard protocol based method; assay type: functional; in short: as §1
Tubulin (Homo sapiens) = Tubulin (Homo sapiens) (UniProt P68371+Q9H4B7+P0DPH7+P68366+Q13509+Q71U36+P04350+Q3ZCM7+P07437+P68363+Q9BQE3+Q6PEY2+Q13885+Q9BVA1+Q9BUF5); test: Inhibition of tubulin (unknown origin) assembly; assay type: protein-complex assay
CAKI-1 = test: Growth inhibition of human CAKI-1 cells by NCI standard protocol based method; assay type: functional; in short: as §1
K562 [3] = test: Growth inhibition of human K562 cells incubated for 24 hrs by trypan blue dye exclusion assay; assay type: functional, cell-based; details: K562, 24 h
In short: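 K562 cells, about 2 × 10⁵ cells/mL, precultured 24 h, then exposed 24 h to a range of compound concentrations. Viable cells counted by hemocytometer with trypan blue exclusion to derive IC₅₀.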

A549 = test: Growth inhibition of human A549/ATCC cells by NCI standard protocol based method; assay type: functional; in short: as §1
HCT-116 = test: Growth inhibition of human HCT116 cells by NCI standard protocol based method; assay type: functional; in short: as §1
K562 [4] = test: Induction of mitotic arrest in human K562 cells; assay type: functional, cell-based
K562 [5] = test: Growth inhibition of human K562 cells at 10 uM incubated for 24 hrs by trypan blue dye exclusion assay; assay type: functional; details: K562, 24 h, read-out: GI
In short: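 K562 cells in medium with 5% FBS at 37 °C, 5% CO₂. About 2 × 10⁵ cells/mL cultured 24 h, then compound added at 10 μM. After 24 h exposure, cells counted by hemocytometer and viability scored by trypan blue exclusion, reported as percent growth inhibition.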

SNB-19 = test: Growth inhibition of human SNB19 cells by NCI standard protocol based method; assay type: functional; in short: as §2
[6] = Growth inhibition of human MOLT4 cells by NCI standard protocol based method; assay type: functional; details: MOLT-4; in short: as §1
PC-3 = test: Growth inhibition of human PC3 cells by NCI standard protocol based method; assay type: functional; in short: as §1
MDA-MB-231 = test: Growth inhibition of human MDA-MB-231 cells by NCI standard protocol based method; assay type: functional; in short: as §1
SN12C = test: Growth inhibition of human SN12C cells by NCI standard protocol based method; assay type: functional; in short: as §2
[7] = Growth inhibition of human RXF393 cells by NCI standard protocol based method; assay type: functional; details: RXF 393; in short: as §1
MDA-MB-468 = test: Growth inhibition of human MDA-MB-468 cells by NCI standard protocol based method; assay type: functional; in short: as §1
[8] = Growth inhibition of human NCI60 cells assessed as cell growth level at 10 uM by NCI standard protocol based method; assay type: functional; parameters: scale not given: the % may be the effect or the level left
In short: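 NCI 60-cell-line screen (leukemia, lung, colon, melanoma, renal, ovarian, brain, breast, prostate) run to the NCI standard protocol. Single high dose of 10⁻⁵ M, read as growth percent. Mean graph midpoint is the arithmetic mean over all lines tested.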

SK-MEL-28 = test: Growth inhibition of human SK-MEL-28 cells by NCI standard protocol based method; assay type: functional; in short: as §1
KM12 = test: Growth inhibition of human KM12 cells by NCI standard protocol based method; assay type: functional; in short: as §1
OVCAR-5 = test: Growth inhibition of human OVCAR5 cells by NCI standard protocol based method; assay type: functional; in short: as §1
OVCAR-8 = test: Growth inhibition of human OVCAR8 cells by NCI standard protocol based method; assay type: functional; in short: as §1
MDA-MB-435 = test: Growth inhibition of human MDA-MB-435 cells by NCI standard protocol based method; assay type: functional; in short: as §1
NCI-H226 = test: Growth inhibition of human NCI-H226 cells by NCI standard protocol based method; assay type: functional; in short: as §1
HOP-62 = test: Growth inhibition of human HOP62 cells by NCI standard protocol based method; assay type: functional; in short: as §1
MCF7 = test: Growth inhibition of human MCF7 cells by NCI standard protocol based method; assay type: functional; in short: as §1
SNB-75 = test: Growth inhibition of human SNB75 cells by NCI standard protocol based method; assay type: functional; in short: as §2
SF-268 = test: Growth inhibition of human SF268 cells by NCI standard protocol based method; assay type: functional; in short: as §1
[9] = Growth inhibition of human SF539 cells by NCI standard protocol based method; assay type: functional; details: SF-539; in short: as §1
[10] = Growth inhibition of human NCI60 cells by NCI standard protocol based method; assay type: functional; details: for TGI: read-out: pTGI (converted); in short: as §1
NCI-H460 = test: Growth inhibition of human NCI-H460 cells by NCI standard protocol based method; assay type: functional; in short: as §1
M14 = test: Growth inhibition of human M14 cells by NCI standard protocol based method; assay type: functional; in short: as §1
K562 [11] = test: Growth inhibition of human K562 cells by NCI standard protocol based method; assay type: functional; in short: as §1
HT-29 = test: Growth inhibition of human HT-29 cells by NCI standard protocol based method; assay type: functional; in short: as §1
IGROV-1 = test: Growth inhibition of human IGROV1 cells by NCI standard protocol based method; assay type: functional; in short: as §1

`NC(=O)c1cc(I)ccc1NC(=O)COc1ccccc1` gave a GI50 (HL-60(TB)) of 339 nM, a GI50 (NCI-H23) of 657 nM and a GI50 (SW-620) of 454 nM. It also gave a GI50 (NCI-H322M) of 705 nM, a GI50 (NCI-H522) of 630 nM and a GI50 [1] of 223 nM. For the same compound, the GI50 (SK-MEL-2) was 463 nM, the GI50 (TK-10) was 8110 nM and the GI50 (A498) was 1020 nM. The GI50 [2] was 1500 nM, the GI50 (SK-MEL-5) was 533 nM and the GI50 (OVCAR-3) was 321 nM. For the same compound, the GI50 (UACC-62) was 701 nM, the GI50 (786-0) was 1070 nM and the inhibition (Tubulin (Homo sapiens)) was “inactive”. The GI50 (CAKI-1) was 519 nM, the IC50 (K562 [3]) was 160 nM and the GI50 (A549) was 732 nM. For the same compound, the GI50 (HCT-116) was 517 nM, the Activity (K562 [4]) was “Active” and the inhibition of growth at 10 µM (K562 [5]) was 73%. It also gave a GI50 (SNB-19) of 913 nM, a GI50 [6] of 1100 nM and a GI50 (PC-3) of 428 nM. The GI50 (MDA-MB-231) was 1280 nM, the GI50 (SN12C) was 945 nM and the GI50 [7] was 413 nM. For the same compound, the GI50 (MDA-MB-468) was 351 nM, the Activity [8] was 24.31% and the GI50 (SK-MEL-28) was 1790 nM. It also gave a GI50 (KM12) of 308 nM, a GI50 (OVCAR-5) of 1680 nM and a GI50 (OVCAR-8) of 904 nM. It also gave a GI50 (MDA-MB-435) of 101 nM, a GI50 (NCI-H226) of 4940 nM and a GI50 (HOP-62) of 824 nM. For the same compound, the GI50 (MCF7) was 230 nM, the GI50 (SNB-75) was 215 nM and the GI50 (SF-268) was 934 nM. It also gave a GI50 [9] of 249 nM, a GI50 [10] of 692 nM and an LC50 [10] of 89100 nM. It also gave a TGI [10] of 35500 nM, a GI50 (NCI-H460) of 425 nM and a GI50 (M14) of 389 nM. For the same compound, the GI50 (K562 [11]) was 161 nM, the GI50 (HT-29) was 349 nM and the GI50 (IGROV-1) was 1370 nM.

In the case of `COc1ccc(NC(=O)COc2ccccc2)c(C(N)=O)c1`, the GI50 (HL-60(TB)) is reported as 340 nM, the GI50 (NCI-H23) is reported as 1380 nM and the GI50 (SW-620) is reported as 448 nM. For the same compound, the GI50 (NCI-H322M) was 2100 nM, the GI50 (NCI-H522) was 1190 nM and the GI50 [1] was 650 nM. For the same compound, the GI50 (SK-MEL-2) was 611 nM, the GI50 (TK-10) was 23800 nM and the GI50 (A498) was 304 nM. The GI50 [2] was 414 nM, the GI50 (SK-MEL-5) was 1680 nM and the GI50 (OVCAR-3) was 375 nM. For the same compound, the GI50 (UACC-62) was 1050 nM, the GI50 (786-0) was 2100 nM and the inhibition (Tubulin (Homo sapiens)) was “inactive”. The GI50 (CAKI-1) was 721 nM, the IC50 (K562 [3]) was 1100 nM and the GI50 (A549) was 908 nM. The GI50 (HCT-116) was 518 nM, the Activity (K562 [4]) was “Active” and the inhibition of growth at 10 µM (K562 [5]) was 85.3%. It also gave a GI50 (SNB-19) of 3200 nM, a GI50 [6] of 2000 nM and a GI50 (PC-3) of 464 nM. For the same compound, the GI50 (MDA-MB-231) was 2030 nM, the GI50 (SN12C) was 3090 nM and the GI50 [7] was 1400 nM. For the same compound, the GI50 (MDA-MB-468) was 345 nM, the Activity [8] was 25.81% and the GI50 (SK-MEL-28) was 502 nM. It also gave a GI50 (KM12) of 388 nM, a GI50 (OVCAR-5) of 5400 nM and a GI50 (OVCAR-8) of 3130 nM. The GI50 (MDA-MB-435) was 121 nM, the GI50 (NCI-H226) was 21500 nM and the GI50 (HOP-62) was 1010 nM. For the same compound, the GI50 (MCF7) was 497 nM, the GI50 (SNB-75) was 245 nM and the GI50 (SF-268) was 2420 nM. It also gave a GI50 [9] of 441 nM, a GI50 [10] of 891 nM and an LC50 [10] of 97700 nM. The TGI [10] was 49000 nM, the GI50 (NCI-H460) was 484 nM and the GI50 (M14) was 514 nM. For the same compound, the GI50 (K562 [11]) was 245 nM, the GI50 (HT-29) was 388 nM and the GI50 (IGROV-1) was 4750 nM.
